Assay results as given in ChEMBL document CHEMBL1127602, “Synthesis and tissue biodistribution of [omega-11C]palmitic acid. A novel PET imaging agent for cardiac fatty acid metabolism” (J Med Chem, 1994).
Values joined by “and” are separate entries in the source; they are usually repeats but may differ in a detail not shown here. Equal values may be shown once.

Columns and labels:
[1] = tested on: Rattus norvegicus; experiment: Biodistribution in rat lung after 10 min of intravenous injection at a dose of […]; type: ADME, organism-based; settings: in vivo
In short: (§1)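 Female Sprague–Dawley rats (140–160 g, four per time point), fed ad lib, ether-anesthetized just before injection. Radiotracer bound to human serum albumin in ethanol–saline, given by femoral vein (≈50 μCi/rat). Rats sacrificed at 5, 10, 15, 30 or 60 min. Tissues excised and weighed, activity measured by γ-counting, expressed as %ID/g.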

[2] = tested on: Rattus norvegicus; experiment: Biodistribution in rat muscle after 30 min of intravenous injection at a dose of […]; type: ADME, organism-based, Muscle tissue; settings: in vivo, 0.5 h; in short: as §1
[3] = tested on: Rattus norvegicus; experiment: Biodistribution in rat heart after 5 min of intravenous injection at a dose of […]; type: ADME, organism-based; settings: in vivo; in short: as §1
[4] = tested on: Rattus norvegicus; experiment: Biodistribution in rat lung after 5 min of intravenous injection at a dose of […]; type: ADME, organism-based; settings: in vivo; in short: as §1
[5] = tested on: Rattus norvegicus; experiment: Biodistribution in rat blood after 30 min of intravenous injection at a dose of […]; type: ADME, organism-based; settings: in vivo, 0.5 h; in short: as §1
[6] = tested on: Rattus norvegicus; experiment: Biodistribution in rat muscle after 15 min of intravenous injection at a dose of […]; type: ADME, organism-based, Muscle tissue; settings: in vivo, 0.25 h; in short: as §1
[7] = tested on: Rattus norvegicus; experiment: Biodistribution in rat kidney after 30 min of intravenous injection at a dose of […]; type: ADME, organism-based; settings: in vivo, 0.5 h; in short: as §1
[8] = tested on: Rattus norvegicus; experiment: Biodistribution in rat heart after 30 min of intravenous injection at a dose of […]; type: ADME, organism-based; settings: in vivo, 0.5 h; in short: as §1
[9] = tested on: Rattus norvegicus; experiment: Biodistribution in rat muscle after 1 hr of intravenous injection at a dose of […]; type: ADME, organism-based, Muscle tissue; settings: in vivo; in short: as §1
[10] = tested on: Rattus norvegicus; experiment: Biodistribution in rat liver after 15 min of intravenous injection at a dose of […]; type: ADME, organism-based; settings: in vivo, 0.25 h; in short: as §1
[11] = tested on: Rattus norvegicus; experiment: Biodistribution in rat liver after 30 min of intravenous injection at a dose of […]; type: ADME, organism-based; settings: in vivo, 0.5 h; in short: as §1
[12] = tested on: Rattus norvegicus; experiment: Biodistribution in rat blood after 5 min of intravenous injection at a dose of […]; type: ADME, organism-based; settings: in vivo; in short: as §1
[13] = tested on: Rattus norvegicus; experiment: Biodistribution in rat liver after 10 min of intravenous injection at a dose of […]; type: ADME, organism-based; settings: in vivo; in short: as §1
[14] = tested on: Rattus norvegicus; experiment: Biodistribution in rat kidney after 1 h of intravenous injection at a dose of […]; type: ADME, organism-based; settings: in vivo; in short: as §1
[15] = tested on: Rattus norvegicus; experiment: Biodistribution in rat blood after 10 min of intravenous injection at a dose of […]; type: ADME, organism-based; settings: in vivo; in short: as §1
[16] = tested on: Rattus norvegicus; experiment: Biodistribution in rat heart after 15 min of intravenous injection at a dose of […]; type: ADME, organism-based; settings: in vivo, 0.25 h; in short: as §1
[17] = tested on: Rattus norvegicus; experiment: Biodistribution in rat muscle after 5 min of intravenous injection at a dose of […]; type: ADME, organism-based, Muscle tissue; settings: in vivo; in short: as §1
[18] = tested on: Rattus norvegicus; experiment: Biodistribution in rat kidney after 5 min of intravenous injection at a dose of […]; type: ADME, organism-based; settings: in vivo; in short: as §1
[19] = tested on: Rattus norvegicus; experiment: Biodistribution in rat kidney after 15 min of intravenous injection at a dose of […]; type: ADME, organism-based; settings: in vivo, 0.25 h; in short: as §1
[20] = tested on: Rattus norvegicus; experiment: Biodistribution in rat liver after 5 min of intravenous injection at a dose of […]; type: ADME, organism-based; settings: in vivo; in short: as §1
[21] = tested on: Rattus norvegicus; experiment: Biodistribution in rat blood after 15 min of intravenous injection at a dose of […]; type: ADME, organism-based; settings: in vivo, 0.25 h; in short: as §1
[22] = tested on: Rattus norvegicus; experiment: Biodistribution in rat liver after 1 hr of intravenous injection at a dose of […]; type: ADME, organism-based; settings: in vivo; in short: as §1
[23] = tested on: Rattus norvegicus; experiment: Biodistribution in rat kidney after 10 min of intravenous injection at a dose of […]; type: ADME, organism-based; settings: in vivo; in short: as §1
[24] = tested on: Rattus norvegicus; experiment: Biodistribution in rat muscle after 10 min of intravenous injection at a dose of […]; type: ADME, organism-based, Muscle tissue; settings: in vivo; in short: as §1
[25] = tested on: Rattus norvegicus; experiment: Biodistribution in rat lung after 30 min of intravenous injection at a dose of […]; type: ADME, organism-based; settings: in vivo, 0.5 h; in short: as §1
[26] = tested on: Rattus norvegicus; experiment: Biodistribution in rat blood after 1 hr of intravenous injection at a dose of […]; type: ADME, organism-based; settings: in vivo; in short: as §1
[27] = tested on: Rattus norvegicus; experiment: Biodistribution in rat heart after 10 min of intravenous injection at a dose of […]; type: ADME, organism-based; settings: in vivo; in short: as §1
[28] = tested on: Rattus norvegicus; experiment: Biodistribution in rat lung after 1 hr of intravenous injection at a dose of […]; type: ADME, organism-based; settings: in vivo; in short: as §1
[29] = tested on: Rattus norvegicus; experiment: Biodistribution in rat heart after 1 hr of intravenous injection at a dose of […]; type: ADME, organism-based; settings: in vivo; in short: as §1
[30] = tested on: Rattus norvegicus; experiment: Biodistribution in rat lung after 15 min of intravenous injection at a dose of […]; type: ADME, organism-based; settings: in vivo, 0.25 h; in short: as §1

What does the source list for CCCCCCCCCCCCCCCC(=O)O [PALMITIC ACID]?
ID/g [1]: 1.427% and 1.272%; ID/g [2]: 0.222% and 0.198%; ID/g [3]: 1.675% and 0.996%; ID/g [4]: 1.353% and 0.945%; ID/g [5]: 0.43% and 0.329%; ID/g [6]: 0.221% and 0.166%; ID/g [7]: 1.28% and 1.301%; ID/g [8]: 1.813% and 0.941%; ID/g [9]: 0.237% and 0.194%; ID/g [10]: 8.195% and 6.252%; ID/g [11]: 8.25% and 5.62%; ID/g [12]: 0.25% and 0.116%; ID/g [13]: 8.38% and 8.36%; ID/g [14]: 1.166% and 1.238%; ID/g [15]: 0.171% and 0.13%; ID/g [16]: 0.981% and 1.011%; ID/g [17]: 0.197% and 0.183%; ID/g [18]: 1.154% and 0.994%; ID/g [19]: 1.105% and 1.184%; ID/g [20]: 8.189% and 5.94%; ID/g [21]: 0.31% and 0.373%; ID/g [22]: 6.944% and 4.853%; ID/g [23]: 1.184% and 1.343%; ID/g [24]: 0.198% and 0.179%; ID/g [25]: 1.423% and 1.173%; ID/g [26]: 0.237% and 0.157%; ID/g [27]: 1.372% and 1.08%; ID/g [28]: 1.154% and 1.08%; ID/g [29]: 1.159% and 0.792%; ID/g [30]: 1.165% and 1.246%
